Assay results reported in paper PMC5900894 (Chemmedchem, 2018).

Experiments:
[1] = system: human peripheral blood mononuclear cells; assay: IL‐1β production in LPS‐stimulated human PBMCs; assay type: cell-based; conditions: pre‐incubated 30 min, LPS 100 ng mL^−1, overnight; tested 0.1, 1, 5, 10 μM
In short: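 PBMCs came from buffy coats diluted 1:1 in PBS and separated by density gradient centrifugation. Cells were washed, checked for viability with 0.1 % trypan blue, and resuspended in RPMI 1640 with 10 % FBS, penicillin and streptomycin in U-bottom wells. Test glycolipid alone or its 1:1 mix with peptide (0.1, 1, 5, 10 μM) was added 30 min before smooth LPS (100 ng mL⁻¹). IL-1β release was the read-out.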

[2] = DOSY NMR diffusion coefficient / aggregation; assay type: physicochemical; conditions: FP7 500 μM alone, 310 K, 10 % DMSO in PBS 100 mM pH 5.5
In short: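 Test glycolipid was diluted from a 50 mM DMSO stock into 100 mM PBS pH 5.5 (final DMSO 10 %) and examined at 500 μM by DOSY NMR. Spectra were recorded on the glycolipid alone, then after stepwise peptide additions up to [peptide]/[glycolipid] molar ratios of 0.06 or 0.1. Peptides came from 20 mM DMSO stocks.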

D (diffusion coefficient of FP7) [2]: 6.31×10^−11 m^2 s^−1
Compound: CCCCCCCCCCCCCC(=O)N[C@H]1[C@@H](OP(=O)(O)O)O[C@H](CO)[C@@H](OP(=O)(O)O)[C@@H]1OC(=O)CCCCCCCCCCCCC [FP7]
concentration halving the amount of IL‐1β released [1]: 5 µM
